# Screens as filed in PubChem.
# STAT1 act = activators of IFN-gamma induced STAT1 signaling; actives 2.6% (n = 200,000); activation (% of control), % at 5.5 µM; AID 932; NIH 3T3 STAT1-luciferase reporter, luminescence; 100% = IFN-gamma alone, no compound;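 active means activation above the screen-wide mean activation plus 3 SD, cut at about 130% in these data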;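 further: raw ratio to IFN-gamma control signal so 100% means no change and 0% no light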
# Mdm2 ligase inh = inhibitors of human Mdm2 E3 ubiquitin ligase; Q00987; cell-based MDM2 ubiquitination luciferase reporter, 2 h; 0 = plate control, 100 = twice control, blank-subtracted; signal enhancement, % at 5 µM; actives 0.11% (n = 210,000); AID 1230;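 active means signal enhancement of 30% or more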;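 further: luminescence tracks abundance of the self-degrading MDM2-luciferase fusion protein; higher signal means inhibition of MDM2 E3 ligase activity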
#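 System: stable MDM2–luciferase fusion reporter cells / Input: 2000 cells seeded into each well / Schedule: 4 h settle plus 2 h compound, 37 °C / Compound: single-point 5 µM / Buffer or medium: cells held in DMEM / Benchmarks: control and blank well means / Evaluation: percent signal gain over controls, blank-subtracted / Measured by: luciferase luminescence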
# APP 5'UTR act = APP 5'UTR luciferase reporter activation. SH-SY5Y APP 5'UTR luciferase reporter, luminescence; zero percent = DMSO vehicle wells. activation, % at 2 µM. actives 1% (n = 190,000). AID 1276;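 active means activation above a set limit, based on mean plus 3 SD of controls, cut at about 140% in these data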
# NF-kB neuron act = NF-kB expression increase, human neuronal cells; AID 1239; actives 1.6% (n = 190,000); fold change at 12.5 µM; NF-kB reporter expression; active compounds read high; in the data active means fold change above about 3.3
# AHR activator = human AHR activation; activation, % at 5 µM; AHR-responsive luciferase reporter cells, luminescence; actives 2.5% (n = 320,000); in the data active means activation above about 47%;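 further: 0% = vehicle wells and 100% = reference agonist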
# Target sequence (P35869 whole entry, looked up): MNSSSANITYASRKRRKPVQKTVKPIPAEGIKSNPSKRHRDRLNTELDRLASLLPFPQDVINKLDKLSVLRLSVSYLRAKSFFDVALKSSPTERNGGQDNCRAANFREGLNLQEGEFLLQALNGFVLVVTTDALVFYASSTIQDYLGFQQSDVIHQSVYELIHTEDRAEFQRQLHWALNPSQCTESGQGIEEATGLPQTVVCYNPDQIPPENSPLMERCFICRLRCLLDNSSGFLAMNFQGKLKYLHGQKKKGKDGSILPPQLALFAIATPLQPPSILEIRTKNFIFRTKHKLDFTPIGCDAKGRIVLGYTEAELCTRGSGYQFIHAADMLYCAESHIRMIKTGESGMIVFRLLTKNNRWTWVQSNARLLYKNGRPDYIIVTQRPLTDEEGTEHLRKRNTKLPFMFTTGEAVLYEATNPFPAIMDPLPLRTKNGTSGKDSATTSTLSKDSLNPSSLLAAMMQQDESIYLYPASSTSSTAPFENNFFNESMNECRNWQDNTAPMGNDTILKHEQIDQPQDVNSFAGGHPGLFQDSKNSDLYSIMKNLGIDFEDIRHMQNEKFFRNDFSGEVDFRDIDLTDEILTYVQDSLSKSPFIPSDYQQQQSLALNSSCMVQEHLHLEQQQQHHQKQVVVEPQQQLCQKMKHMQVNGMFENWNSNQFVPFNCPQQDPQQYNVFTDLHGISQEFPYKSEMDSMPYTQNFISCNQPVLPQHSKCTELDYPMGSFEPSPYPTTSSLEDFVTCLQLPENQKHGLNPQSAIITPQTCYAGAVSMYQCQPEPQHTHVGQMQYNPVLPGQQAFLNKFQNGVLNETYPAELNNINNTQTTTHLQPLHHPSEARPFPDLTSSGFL
# PERK inhibitor = human PERK inhibition, primary cell-based screen. CHO PERK-DD fusion, SEAP luminescence translation reporter. Q9NZJ5. actives 0.17% (n = 220,000). inhibition, % at 5.6 µM;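 active means inhibition above the mean inhibition of all tested compounds plus 3 SD, set separately per screening campaign, cut at about 2.9% in these data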;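 further: PERK kinase domain activated by AP20187 dimerizer at 100 nM; 0% = DMSO with dimerizer and 100% = rapamycin at 8.4 µM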
# AHR act confirm = confirmation of human aryl hydrocarbon receptor activators | shares compounds with AHR activator | human cells, AHR-responsive luciferase reporter, luminescence | activation, % at 9 µM | actives 87% (n = 2,300) | AID 2845; in the data active means activation above about 49%;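 further: HepG2 hepatoma cells carrying a DRE-driven firefly luciferase reporter; 0% = vehicle wells and 100% = reference agonist wells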
# PXR counter = activates human PXR in AHR activator counter-screen. actives 88% (n = 2,300). cell-based PXR reporter, luciferase luminescence. shares compounds with AHR activator. AID 434939. activation, % at 11.6 µM; in the data active means activation above about 11%;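 further: human hepatoma DPX-2 cells expressing full-length human PXR; 0% = DMSO and 100% = reference agonist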
# * hit, by the source's call; x = not tested or not shown. Sampled rows, rich in hits. Any-hit rate of the full collection: about 4.5%.
SMILES,STAT1 act,Mdm2 ligase inh,APP 5'UTR act,NF-kB neuron act,AHR activator,PERK inhibitor,AHR act confirm,PXR counter
CC(=O)Nc1ccc(C(=O)Nc2ccc3c(c2)OCCO3)cc1,x,x,x,x,10.9,x,x,x
CCn1nc(C)c(CNC(=O)C2CCC(=O)N(Cc3ccc(Cl)cc3)C2)c1C (stereo unspecified),x,x,x,x,-0.3,x,x,x
CCOc1ncccc1C(=O)Nc1ccc2c(c1)OCO2,110.7,-3.8,14.2,0.93,110.1*,0.5,129.7*,32.0*
O=C(NC1CCCCC1)C1CCCN1C(=O)Nc1ccccc1 (stereo unspecified),x,x,x,x,-0.7,x,x,x
O=C1c2ccccc2C(=O)c2c1cccc2N(CCO)CCO,x,x,x,x,130.5*,x,13.6,7.7
CC(=O)Nc1ccc2cc3ccc(NC(C)=O)cc3nc2c1,x,2.7,x,x,107.0*,1.1,81.2*,x
CCOC(=O)c1[nH]c2ccccc2c1NC(=O)CC(C)C,x,-6.5,x,x,17.8,x,x,x
NC(=O)c1cc([N+](=O)[O-])ccc1NCc1ccc(C(=O)O)cc1,x,x,x,x,1.0,x,x,x
CCn1c(=O)c(C(=O)Nc2ncccc2C)c(O)c2ccccc21,99.2,-0.6,1.1,1.05,111.2*,0.4,96.1*,26.4*
CCC(C)C(=O)Nc1nnc(-c2cccs2)s1 (stereo unspecified),120.5,2.0,31.1,1.74,84.5*,-1.4,81.2*,47.6*
c1ccc(-c2cc3cc4c(cc3cn2)OCO4)cc1,x,x,x,x,122.9*,x,67.4*,90.4*
CCOc1ccc(NC(=S)N2CCN(CCN3C(=O)c4cccc5cccc(c45)C3=O)CC2)cc1,107.7,-5.5,-5.2,1.08,88.5*,0.9,107.5*,55.1*
